In ChEMBL document CHEMBL1121744, “Synthesis and antihypertensive activity of a series of 8-substituted 1-oxa-3,8-diazaspiro[4.5]decan-2-ones” (J Med Chem, 1981):
“And” between values parts separate entries of the source, which are not always exact repeats. Equal entries are not always repeated.

Experiments:
[1] = test system: Rattus norvegicus; experiment: Antihypertensive activity as percentage fall in systolic blood pressure in spontaneously hypertensive rats after a period of 4 hr for a dose of 50 mg/kg; format: functional, organism-based; set-up: dose 50 mg/kg; details: Artery
In short: (§1)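 Male Okamoto-Aoki SHR, trained, in groups of four matched for mean systolic pressure; one group per run received water vehicle. Oral dosing in water (0.1 mL per 10 g) on two consecutive mornings. After the day-2 dose, rats were restrained at 30.0 ± 1.0 °C. Systolic pressure was read by tail cuff (inflated to 300 mmHg, first pulse) at 1–4 h. % fall is versus the untreated control group, by 1-tail t test (p ≤ 0.05).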

[2] = test system: Rattus norvegicus; experiment: Antihypertensive activity as percentage fall in systolic blood pressure in spontaneously hypertensive rats after a period of 1 hr for a dose of 50 mg/kg; format: functional, Artery; in short: as §1
[3] = (§2) Distribution coefficient between 1-Octanol and phosphate buffer at pH7.4; format: physicochemical; details: 1-octanol/phosphate buffer, pH 7.4
In short: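 Octanol/buffer distribution measured at pH 7.4 in phosphate with sodium chloride. Either HPLC (0.004 M) or shake flask.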

[4] = test system: Rattus norvegicus; experiment: Antihypertensive activity as percentage fall in systolic blood pressure in spontaneously hypertensive rats after a period of 3 h for a dose of 50 mg/kg; format: functional, organism-based; set-up: dose 50 mg/kg; details: Artery; in short: as §1
[5] = test system: Rattus norvegicus; experiment: Antihypertensive activity as percentage fall in systolic blood pressure in spontaneously hypertensive rats after a period of 2 hr for a dose of 50 mg/kg; format: functional, organism-based; set-up: dose 50 mg/kg; details: Artery; in short: as §1
[6] = test system: Rattus norvegicus; experiment: Antihypertensive activity as percentage fall in systolic blood pressure in spontaneously hypertensive rats after a period of 1 hr for a dose of 50 mg/kg po; format: functional, organism-based; set-up: dose 50 mg/kg; details: Artery; in short: as §1
[7] = test system: Rattus norvegicus; experiment: Percentage fall in systolic blood pressure in spontaneously hypertensive rats after 3 h following 50 mg/kg p.o.; format: functional, Artery; details: route oral; in short: as §1
[8] = test system: Rattus norvegicus; experiment: Percentage fall in systolic blood pressure in spontaneously hypertensive rats after 2 hr following 50 mg/kg p.o.; format: functional, Artery; details: route oral; in short: as §1
[9] = test system: Rattus norvegicus; experiment: The antihypertensive activity as percentage fall in systolic blood pressure in spontaneously hypertensive rats after a period of 3 hr for a dose of 50 mg/kg po
[10] = test system: Rattus norvegicus; experiment: The antihypertensive activity as percentage fall in systolic blood pressure in spontaneously hypertensive rats after a period of 4 hr for a dose of 50 mg/kg po
[11] = test system: Rattus norvegicus; experiment: The antihypertensive activity as percentage fall in systolic blood pressure in spontaneously hypertensive rats after a period of 1 hr for a dose of 50 mg/kg po
[12] = test system: Rattus norvegicus; experiment: The antihypertensive activity as percentage fall in systolic blood pressure in spontaneously hypertensive rats after a period of 2 hr for a dose of 50 mg/kg po
[13] = as §2; format: physicochemical; details: 1-octanol/phosphate buffer, pH 7.4; remark: listed apart in the source

Structure (SMILES) | Decrease in blood pressure [1] | Decrease in blood pressure [2] | logD [3] | Decrease in blood pressure [4] | Decrease in blood pressure [5] | Decrease in blood pressure [6] | other results
CCCC1CN(CCc2c[nH]c3ccccc23)CCC12CNC(=O)O2 (stereo not given) | Not significant | 21% | 2.42 | Not significant | Not significant |  | 
O=C1OC2(CCN(CCc3c[nH]c4ccccc34)CC2)CN1Cc1ccccc1 | Not significant |  | 2.91 | Not significant | Not significant | Not significant | 
O=C1OC2(CCN(CC(O)C3COc4ccccc4O3)CC2)CN1Cc1ccccc1 (stereo not given) | Not significant |  |  | Not significant | Not significant | Not significant | 
CCC1N(C)C(=O)OC12CCN(CCc1c[nH]c3ccccc13)CC2 (stereo not given) | Not significant |  | 2.14 | Not significant | Not significant | Not significant | 
CCCC1NC(=O)OC12CCN(CCc1c[nH]c3ccccc13)CC2 (stereo not given) | Not significant | 36% | 2.31 |  |  |  | Decrease in blood pressure [7]: 16%; Decrease in blood pressure [8]: 12%
CC(C)CC1NC(=O)OC12CCN(CCc1c[nH]c3ccccc13)CC2 (stereo not given) | Not significant | 27% |  |  |  |  | Decrease in blood pressure [7]: 22%
O=C1NC(c2ccccc2)C2(CCN(CCc3c[nH]c4ccccc34)CC2)O1 (stereo not given) | Not significant |  | 2.61 | Not significant | Not significant | Not significant | 
CCC1NC(=O)OC12CCN(CC(O)C1COc3ccccc3O1)CC2 (stereo not given) |  |  |  |  |  |  | Decrease in blood pressure [9]: 32%; Decrease in blood pressure [10]: 40%; Decrease in blood pressure [11]: 47%; Decrease in blood pressure [12]: 43%
CCCN1CC2(CCN(CC(O)C3COc4ccccc4O3)CC2)OC1=O (stereo not given) | Not significant |  |  | Not significant | Not significant | Not significant | 
O=C1NC(c2ccccc2)C2(CCN(CC(O)C3COc4ccccc4O3)CC2)O1 (stereo not given) | Not significant |  | 2.41 | Not significant | Not significant | Not significant | 
CC1NC(=O)OC12CCN(CCc1c[nH]c3ccccc13)CC2 (stereo not given) | Not significant | 18% | 1.43 | Not significant | Not significant |  | 
CCCCC1NC(=O)OC12CCN(CCc1c[nH]c3ccccc13)CC2 (stereo not given) | Not significant | 24% |  |  |  |  | Decrease in blood pressure [7]: 15%; Decrease in blood pressure [8]: 14%
CCN1CC2(CCN(CC(O)COc3ccccc3OC)CC2)OC1=O (stereo not given) | Not significant | 11% |  | Not significant | Not significant |  | 
CCCCN1CC2(CCN(CCc3c[nH]c4ccccc34)CC2)OC1=O | Not significant |  |  | Not significant | Not significant | Not significant | 
CC(C)C1NC(=O)OC12CCN(CCc1c[nH]c3ccccc13)CC2 (stereo not given) | Not significant | 26% |  | Not significant |  |  | Decrease in blood pressure [8]: 17%
COc1ccccc1OCC(O)CN1CCC2(CC1)CN(CCc1ccccc1)C(=O)O2 (stereo not given) | Not significant |  |  | Not significant | Not significant | Not significant | 

Structure (SMILES) | Decrease in blood pressure [1] | Decrease in blood pressure [2] | logD [3] | Decrease in blood pressure [4] | Decrease in blood pressure [5] | Decrease in blood pressure [6] | other results
COCCN1CC2(CCN(CCc3c[nH]c4ccccc34)CC2)OC1=O | Not significant | 21% |  | Not significant | Not significant |  | 
O=C1NC(Cc2ccccc2)C2(CCN(CC(O)C3COc4ccccc4O3)CC2)O1 (stereo not given) | Not significant |  | 2.41 | Not significant | Not significant | Not significant | 
COc1ccccc1OCC(O)CN1CCC2(CC1)CN(C(C)C)C(=O)O2 (stereo not given) | Not significant |  |  | Not significant | Not significant | Not significant | 
CCCN1CC2(CCN(CC(O)COc3ccccc3OC)CC2)OC1=O (stereo not given) | Not significant |  |  | Not significant | Not significant | Not significant | 
CCCN1CC2(CCN(CCc3c[nH]c4ccccc34)CC2)OC1=O | Not significant | 14% | 2.36 | Not significant | Not significant |  | 
CCCCN1CC2(CCN(CC(O)C3COc4ccccc4O3)CC2)OC1=O (stereo not given) | Not significant |  |  | Not significant | Not significant | Not significant | 
CCC1CN(CCc2c[nH]c3ccccc23)CCC12CNC(=O)O2 (stereo not given) | Not significant | 16% | 2.01 | Not significant |  |  | Decrease in blood pressure [8]: 19%
O=C1OC2(CCN(CC(O)C3COc4ccccc4O3)CC2)CN1CCc1ccccc1 (stereo not given) | Not significant | 14% | 2.79 | Not significant | Not significant |  | 
O=C1OC2(CCN(CC(O)C3COc4ccccc4O3)CC2)CN1c1ccccc1 (stereo not given) | Not significant | 16% |  | Not significant | Not significant |  | 
COc1ccccc1OC[C@@H](O)CN1CCC2(CC1)CN(C)C(=O)O2 |  | 25% |  |  |  |  | Decrease in blood pressure [7]: 10%; Decrease in blood pressure ([8]; 50 mg/kg): 16% and 13%
CCCCN1CC2(CCN(CC(O)COc3ccccc3OC)CC2)OC1=O (stereo not given) | Not significant |  |  | Not significant | Not significant | Not significant | 
COc1ccccc1OCC(O)CN1CCC2(CC1)CNC(=O)O2 (stereo not given) | Not significant |  | 0.69 | Not significant | Not significant | Not significant | 
CCC1NC(=O)OC12CC[N+](C)(CCc1c[nH]c3ccccc13)CC2.[I-] (stereo not given) | Not significant | 20% |  | Not significant | Not significant |  | 
COc1ccccc1OC[C@H](O)CN1CCC2(CC1)CN(C)C(=O)O2 | Not significant | 10% |  | Not significant |  |  | Decrease in blood pressure [8]: 5%
O=C1OC2(CCN(CCc3c[nH]c4ccccc34)CC2)CN1CCc1ccccc1 | Not significant |  | 2.95 | Not significant | Not significant | Not significant | 
COc1ccccc1OCC(O)CN1CCC2(CC1)CN(Cc1ccccc1)C(=O)O2 (stereo not given) | Not significant |  |  | Not significant | Not significant | Not significant | logD [13]: 2.19
